Measured values: ChEMBL document CHEMBL2331327, “Bioactive abietane and ent-kaurane diterpenoids from Isodon tenuifolius” (J Nat Prod, 2013)
Residues, ends and D or L forms follow the SMILES beside them. *: point of attachment. Cbz = O=C(OCc1ccccc1)*

Legend:
[1] = system: RAW264.7; test: Cytotoxicity against mouse RAW264.7 cells assessed as inhibition of cell viability after 18 hrs by MTS assay; assay type: cell-based; conditions: raw264.7, 18 h
How it was run: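 RAW264.7 cells seeded at 2 × 10^5 cells/well and preincubated 24 h, then exposed to compounds (DMSO solutions) at given concentrations for 18 h. MTS added for 4 h and absorbance read at 490 nm. Viability expressed relative to untreated cells as 100%.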

[2] = system: RAW264.7; test: Inhibition of nitric oxide production in LPS-stimulated mouse RAW264.7 cells measured after 18 hrs by Griess reagent based multilabel plate reader analysis; assay type: functional, cell-based; conditions: RAW264.7, 18 h
How it was run: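 RAW264.7 macrophages in RPMI 1640 with 10% FBS at 2 × 10^5 cells/well, preincubated 24 h at 37 °C, 5% CO2. Then 18 h with 1 μg/mL LPS plus serial dilutions of compound (DMSO stock diluted in medium; top concentration 25 μM). Supernatant mixed 1:1 with Griess reagent, 5 min, absorbance at 570 nm, in triplicate. MG-132 as positive control.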

[3] = system: SW480; test: Cytotoxicity against human SW480 cells assessed as inhibition of cell viability after 48 hrs by MTT assay; assay type: functional, cell-based; conditions: SW480, 48 h
How it was run: (§1)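 Cells grown in RPMI-1640 or DMEM with 10% FBS, 37 °C, 5% CO2. Adherent lines seeded at 1 × 10^5 cells/mL and allowed 12 h to attach; suspension cells seeded just before dosing. Compounds tested at various concentrations in triplicate for 48 h; cisplatin and paclitaxel as positive controls. MTT added for 4 h at 37 °C, then lysis in 20% SDS−50% DMF and OD read at 595 nm. IC50 by Reed and Muench method.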

[4] = system: MCF7; test: Cytotoxicity against human MCF7 cells assessed as inhibition of cell viability after 48 hrs by MTT assay; assay type: functional, cell-based; conditions: MCF7, 48 h; how it was run: as §1
[5] = system: A549; test: Cytotoxicity against human A549 cells assessed as inhibition of cell viability after 48 hrs by MTT assay; assay type: functional, cell-based; conditions: A549, 48 h; how it was run: as §1
[6] = system: HL-60; test: Cytotoxicity against human HL60 cells assessed as inhibition of cell viability after 48 hrs by MTT assay; assay type: functional, cell-based; conditions: HL-60, 48 h; how it was run: as §1
[7] = system: SMMC-7721; test: Cytotoxicity against human SMMC7721 cells assessed as inhibition of cell viability after 48 hrs by MTT assay; assay type: functional, cell-based; conditions: SMMC-7721, 48 h; how it was run: as §1

SMILES	Activity [1]	IC50 [2] [µM]	IC50 [3] [µM]	IC50 [4] [µM]	IC50 [5] [µM]	IC50 [6] [µM]	IC50 [7] [µM]
C=C1C(=O)[C@]23C[C@H]1C[C@H](OC(C)=O)[C@H]2[C@]1(C)[C@@H](OC(C)=O)C[C@H](O)C(C)(C)[C@H]1C[C@@H]3OC(C)=O [ADENANTHIN C]	Non-toxic	3.8	5.1	4.8	> 10	1.8	3.2
C=C1[C@@H]2C[C@H](O)[C@H]3[C@@]4(C)[C@H](C[C@H](OC(C)=O)[C@]3(C2)[C@@H]1O)C(C)(C)[C@@H](OC(C)=O)C[C@@H]4O [ADENANTHIN E]	Non-toxic	> 25	> 10	> 10	> 10	> 10	> 10
C=C1[C@@H]2C[C@H](OC(C)=O)[C@H]3[C@]4(C)[C@@H](OC(C)=O)C[C@H](O)C(C)(C)[C@H]4C(=O)[C@H](OC(C)=O)[C@]3(C2)[C@@H]1O [ADENANTHIN J]	Non-toxic	> 25	> 10	> 10	> 10	> 10	> 10
C=C1C(=O)[C@@]23CC(=O)[C@@H]4C(C)(C)[C@@H](OC(C)=O)C[C@H](O)[C@@]4(C)[C@@H]2[C@@H](O)C[C@@H]1C3 [INFLEXARABDONIN E]	Non-toxic	5.7	4.6	4.8	6.8	1.7	2.2
CC(C)c1cc2c3c(c1)[C@H](O)C[C@H]1[C@](C)(CO)CC[C@H](O2)[C@]31C [ISOABIETENIN A]	Non-toxic	> 25	> 10	> 10	> 10	> 10	> 10
CC(C)[C@@]1(O)CC(=O)C2=C(C1)[C@H](O)C[C@H]1[C@](C)(CO)CCC[C@]21C [ISOABIETENIN B]	Non-toxic	> 25	> 10	> 10	> 10	> 10	> 10
C=C(C=O)[C@H]1C[C@@H](OC(C)=O)[C@H]2[C@@](O)(C1)[C@H](OC(C)=O)C(=O)[C@H]1C(C)(C)[C@H](O)C[C@@H](OC(C)=O)[C@@]12C [ISOABIETENIN C]	Non-toxic	10.8	> 10	> 10	> 10	4.7	> 10
CC(C)C[C@@H](C=O)NC(=O)[C@H](CC(C)C)NC(=O)[C@H](CC(C)C)NC(=O)OCc1ccccc1 [MG-132] (Cbz-Leu-Leu-Leu-aldehyde)	–	0.15	–	–	–	–	–
CC(=O)O[C@H]1C(=O)[C@@]2(C)[C@H]([C@H](OC(=O)c3ccccc3)[C@]3(O)C[C@H](OC(=O)[C@H](O)[C@@H](NC(=O)c4ccccc4)c4ccccc4)C(C)=C1C3(C)C)[C@]1(OC(C)=O)CO[C@@H]1C[C@@H]2O [PACLITAXEL]	–	–	0.15	< 0.008	< 0.008	< 0.008	< 0.008
C=C1C(=O)[C@@]23CC[C@@H]4C(C)(C)[C@H](O)CC[C@@]4(C)[C@@H]2[C@@H](O)C[C@@H]1C3 [TENUIFOLIN A]	Non-toxic	6.9	> 10	> 10	> 10	4.7	7.4
C=C1[C@@H]2C[C@H](O)[C@H]3[C@]4(C)CC[C@H](O)C(C)(C)[C@H]4CC[C@]3(C2)[C@@H]1O [TENUIFOLIN B]	Non-toxic	> 25	> 10	> 10	> 10	> 10	> 10
C=C1[C@@H]2C[C@H](OC(C)=O)[C@@H]3[C@](C2)(C(=O)C[C@@H]2C(C)(C)[C@@H](O)C[C@H](OC(C)=O)[C@]23C)[C@@H]1OC(C)=O [TENUIFOLIN C]	Non-toxic	> 25	> 10	> 10	> 10	> 10	> 10
C=C1[C@@H]2C[C@H](OC(C)=O)[C@H]3[C@]4(C)[C@@H](OC(C)=O)C[C@H](O)C(C)(C)[C@H]4C[C@H](O)[C@]3(C2)[C@@H]1O [TENUIFOLIN D]	Non-toxic	> 25	> 10	> 10	> 10	> 10	> 10
C=C1[C@@H]2C[C@H](O)[C@H]3[C@]4(C)CC[C@H](O)C(C)(C)[C@H]4C(=O)C[C@]3(C2)[C@@H]1O [TENUIFOLIN E]	Non-toxic	> 25	> 10	> 10	> 10	> 10	> 10
C=C1[C@@H]2C[C@H](O)[C@@H]3[C@@](CC(=O)[C@@H]4C(C)(C)[C@@H](O)C[C@H](OC(C)=O)[C@]43C)(C2)[C@@H]1O [TENUIFOLIN F]	Non-toxic	> 25	> 10	> 10	> 10	> 10	> 10
C=C1[C@@H]2C[C@H](OC(C)=O)[C@@H]3[C@@](CC(=O)[C@@H]4C(C)(C)[C@@H](O)C[C@H](O)[C@]43C)(C2)[C@@H]1O [TENUIFOLIN G]	Non-toxic	> 25	> 10	> 10	> 10	> 10	> 10
C=C1[C@@H]2CC(=O)[C@@H]3[C@@](CC(=O)[C@@H]4C(C)(C)[C@@H](O)C[C@H](OC(C)=O)[C@]43C)(C2)[C@@H]1O [TENUIFOLIN H]	Non-toxic	> 25	> 10	> 10	> 10	> 10	> 10
C=C1C(=O)[C@@]23CC(=O)[C@@H]4C(C)(C)[C@@H](O)C[C@H](O)[C@@]4(C)[C@@H]2[C@@H](OC(C)=O)C[C@@H]1C3 [TENUIFOLIN I]	Non-toxic	5.8	4.3	3	4.5	0.8	1.9
C=C1C(=O)[C@@]23CC(=O)[C@@H]4C(C)(C)[C@@H](OC(C)=O)CC[C@@]4(C)[C@@H]2[C@@H](O)[C@H](O)[C@@H]1C3 [TENUIFOLIN J]	Non-toxic	8.8	> 10	> 10	> 10	3.8	6.3
COC[C@@H]1C(=O)[C@]23C[C@H]1C[C@H](OC(C)=O)[C@H]2[C@@]1(C)[C@H](C(=O)[C@@H]3O)C(C)(C)[C@@H](O)C[C@@H]1O [TENUIFOLIN L]	Non-toxic	> 25	> 10	> 10	> 10	> 10	> 10
COC[C@H]1C(=O)[C@]23C[C@H]1C[C@H](OC(C)=O)[C@H]2[C@]1(C)[C@@H](OC(C)=O)C[C@H](O)C(C)(C)[C@H]1C(=O)[C@@H]3O [TENUIFOLIN M]	Non-toxic	> 25	> 10	> 10	> 10	4.4	> 10
